Measured values: the RNAGym collection of RNA variant scans (doi:10.1126/science.aae0568)
Fewer inactive variants are shown than the library holds.

B1: tRNA (parent)
chain: GUUCCGUUGGCGUAAUGGUAACGCGUCUCCCUCCUAAGGAGAAGACUGCGGGUUCGAGUCCCGUACGGAACG

Variants of: B1
Assay: yeast fitness relative to wild type (ratio to wild type); higher = fitter; tRNA-Arg(CCU), competitive growth, 37 C, YPD
Method in brief: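 Amplicons of the tRNA-Arg(CCU) gene were sequenced, 100-nucleotide paired-end, from the start population and from each end population of a pooled yeast competition. The competition, in six parallel replicates, lasted 24 hours in YPD at 37°C. Fitness relative to wild type was calculated from changes in genotype frequencies. Genotypes had to have ≥ 100 starting reads, and estimates < 0.5 were set to 0.5.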

Variant | yeast fitness
U3G C33U A42G A57U C61A | ≤ 0.5
C4A C5U C22U C34A C62G | ≤ 0.5
U3C C27U C33U C61A | ≤ 0.5
U3C A57C U64A | ≤ 0.5
U3G C30U G48C A65U G68C | ≤ 0.5
C4A C5U U8C | ≤ 0.5
U3C U16G C29U C46U G67C A69U | ≤ 0.5
C4A A20C C27U G50A | 0.597
C4A C5A C11G A15U U19C A21U | ≤ 0.5
U3C A40U A45U G52A | ≤ 0.5
U3G C11A G23C G52C | ≤ 0.5
U3C U19A A57G | 0.624
U3C A42U G63A | ≤ 0.5
C4A C5G A57U G68U | 0.575
C4A C11G | 0.769
U3C A21C A45C C49U | 0.532
U3C G17C A40G C61U | ≤ 0.5
U3C C31U A36U G39C | ≤ 0.5
C4A C11A U13C A70U | ≤ 0.5
U3C G10C C27U C66U | ≤ 0.5
U3C C11A C31A G67U | ≤ 0.5
U3C U16A | 0.936
C4A A15U G18C C55U G56C G67A | ≤ 0.5
U3G C4U | 0.915

Variant | yeast fitness
U3C A36U A69U | ≤ 0.5
U3G U13C A14U C61G C62U | ≤ 0.5
U3C A21U G38C | 0.668
U3A U13A C22U C24U | ≤ 0.5
U3C G12A C46U G52C | ≤ 0.5
U3G U8A C31A G52A | ≤ 0.5
C4A C5U C22U C34A C49G | ≤ 0.5
U3C U19A U28A C60G | ≤ 0.5
U3C A69U | 1.03
U3C C30U | 0.879
U3G U8C C62U | 0.525
U3C C5A C66U | 0.605
U3G A15C | 0.511
U3A U7C | 0.839
U3C A14U U28G | ≤ 0.5
U3C C11G G63U | ≤ 0.5
U3G A20C A43U C55A A65U A70G | ≤ 0.5
C4A A14C A21G C29A C34U A69U | ≤ 0.5
U3C A37U G51A C62U | ≤ 0.5
U3A U7G A14U G25A G41C C46U U59C C61A | ≤ 0.5
C4A A14U A20C U28G G67A A70G | ≤ 0.5
C4A A40C | 0.812
C4A A40U | 0.94
C4A C5U C30U A45G | 0.516

Variant | yeast fitness
C4A A15C C66U | ≤ 0.5
U3C G17A | 0.831
U3C C5G G17C C29U | ≤ 0.5
U3C U13C C24U G52A G68U | ≤ 0.5
U3C U13C U19A C22U G68C | ≤ 0.5
U3C A36C | 0.566
U3C G25C C49U | 0.758
U3C U7A G25A A42U U64A | ≤ 0.5
C4A C5U C22U C34A C61G | ≤ 0.5
U3C C62U | 0.904
U3C A40U C49A C62A | ≤ 0.5
U3A U8C A36U U53G | ≤ 0.5
U3C A21U C34A G52A C61G G63A | ≤ 0.5
C4A A65U | 0.719
C4A A65G | 0.946
C4A A15G G17A | 0.724
U3A U28C C29G | ≤ 0.5
U3C U59C A65C A69G | 0.593
U3C A15G G68C | 0.618
U3G C31U C49U | 0.681
C4A A36C | 0.686
U3C C5G G51C | ≤ 0.5
U3C U59A C61G | 0.587
U3A U19A C61U A70U | 0.551

Variant | yeast fitness
C4A A42U A69U | 0.625
C4A A20C C29A | ≤ 0.5
U3G U13G C30A C31A | ≤ 0.5
U3C C4A U16C G17A | ≤ 0.5
C4A C5A C22A U28G C33G A57G | ≤ 0.5
U3C U16C C30G C31G A37U | 0.718
U3C G25U U64G | ≤ 0.5
U3G U16C G39C A45C C49G C62G | ≤ 0.5
U3G A43U C62U | 0.727
U3C U16G G18A A43C U53A | ≤ 0.5
C4A A42G C60G | 0.53
C4A A14U A20C U28G A42G | ≤ 0.5
U3C U26C | 0.886
C4A C5G C22U | ≤ 0.5
U3C U7G A14C C31A | 0.788
U3C G48A G67C | 0.653
U3C G50A | 0.961
U3C C27G C33A | 0.655
C4A C11G C31U G38C G52A C66G | 0.649
U3C G25C G38A A42C G52A C62U | ≤ 0.5
U3G A21C G67U | ≤ 0.5
U3G G44A G67C | ≤ 0.5
U3G A45G U54C | 0.678
C4A A37U C55U | 0.585

Variant | yeast fitness
U3A U13C G25A | 0.67
C4A C5U C22U C34A | 0.576
U3C G17C C22A C24G U28C C33A | ≤ 0.5
U3C U32A C46G C62A | ≤ 0.5
U3C A42C A69C | 0.978
U3C A15G C60G C62U | ≤ 0.5
U3C C5G G9A C11G C66U | ≤ 0.5
U3G A14G C60G | ≤ 0.5
U3C C31A | 0.845
U3C C4U A15G U26A U32A C62U G67C | 0.613
U3G C4G C22U C29U G52C G63A G67U A70C | ≤ 0.5
U3C A36G C61U | 0.623
U3G A20C G44C C61U | 0.606
U3C U8C C30G U35C A42G C49U G56A G58A A70C | ≤ 0.5
C4A C5U C22U C34A C62U A70U | ≤ 0.5
U3A U59A | 0.658
U3A U59G | 0.81
C4A A37C | 0.707
U3C U19G C27G C34A A42U | ≤ 0.5
U3G A37U G63A C66U | ≤ 0.5
C4A C5G C24U G25A A57U | ≤ 0.5
U3C G9A C62G | 0.681
C4A A42U A57U G58C | ≤ 0.5
U3G U19A G51A C66G | ≤ 0.5

Variant | yeast fitness
C4A A20G | 0.859
U3G A43U U54A A57C | 0.588
U3C A45U C49G | 0.678
C4A C22A | 0.706
U3C C11G A42C C49U | ≤ 0.5
U3C U26C A42U C60G G67A | ≤ 0.5
C4A A43C G51A G56C | 0.516
U3A U7A U32C G41A | ≤ 0.5
C4A C11U C34G C62A | 0.748
U3G U32C | 0.86
U3C G56A U59C | 0.768
C4A A14U C34G C55U A65C | ≤ 0.5
C4A A20G G58A A70C | 1.02
U3C A36G G39C C55U C66U | ≤ 0.5
U3C C22U C55G U64A | ≤ 0.5
U3C G12A G48C | 0.558
C4A C11A C33G | 0.544
U3C G58A | 0.922
U3A U13C C49G | ≤ 0.5
U3C C22A G67A | 0.667
C4A A15G C31G G50A | ≤ 0.5
U3G U28C C62U | 0.638
U3C G9A A15U C30A A42G | 0.506
U3C C31U G52A | 0.671

Variant | yeast fitness
U3C C31A C49A | ≤ 0.5
U3A U32A G39A C49G C55U | ≤ 0.5
U3C C11G A21U G56A | ≤ 0.5
C4A C5U C24U U53A A65G | ≤ 0.5
U3C C34A G44C C46U G51A | ≤ 0.5
U3C G48C | 0.817
U3C G48A | 0.952
C4A C5U C29G C33U U59G A69C | 0.533
U3C C46A | 0.912
U3C C46G | 0.912
U3C A14G C30G A43C | ≤ 0.5
U3C A65G G68C | 0.561
C4A A14U A20C U28G G58C C61A | ≤ 0.5
U3C C11A C31A C49G G58C | ≤ 0.5
U3A U26G | 0.781
C4A C5U C22U C34A A65U | ≤ 0.5
U3C C31U A70U | 0.865
U3C C29G G44C C49G A57C | ≤ 0.5
C4A C11U A21U G23A | ≤ 0.5
C4A A70U | 0.879
C4A A70G | 0.93
U3C U28C | 1.08
U3G A36G G52A C66A A69U | ≤ 0.5
